Experimental findings from ChEMBL document CHEMBL3603811, “Design, chemical synthesis and biological evaluation of 3-spiromorpholinone/3-spirocarbamate androsterone derivatives as inhibitors of 17β-hydroxysteroid dehydrogenase type 3” (Bioorg Med Chem, 2015) are described below.

The subject of test [1] is LAPC4. The test is described as follows: Androgenic activity in human LAPC4 cells expressing androgen receptor assessed as induction of cell proliferation at 1 uM after 3 days by MTS assay relative to control. The class given is functional. Put shortly: (§1)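 LAPC-4 (AR+) cells in RPMI-1640 with 5% dextran-coated charcoal-treated FBS to remove hormones. Triplicate cultures of 10,000 cells preincubated 24 h at 37 °C, 5% CO2. Compounds from 10^-2 M DMSO stock, diluted in medium, added for 3 days (final DMSO 0.05%; vehicle controls). Growth read by MTS. Androgenicity = % proliferation minus basal set at 100%.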

Test [2] deals with T1, 17-beta-hydroxysteroid dehydrogenase type 3 (Rattus norvegicus) (UniProt O54939).
T1 sequence (whole entry): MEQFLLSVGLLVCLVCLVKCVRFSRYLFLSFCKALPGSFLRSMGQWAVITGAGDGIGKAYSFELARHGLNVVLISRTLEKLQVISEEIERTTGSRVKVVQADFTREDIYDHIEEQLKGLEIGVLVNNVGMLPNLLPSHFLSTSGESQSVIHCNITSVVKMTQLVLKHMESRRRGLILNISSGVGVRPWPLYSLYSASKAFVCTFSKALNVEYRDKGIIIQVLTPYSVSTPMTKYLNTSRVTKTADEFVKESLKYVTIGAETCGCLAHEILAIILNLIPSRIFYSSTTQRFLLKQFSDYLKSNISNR
The test is described as follows: Inhibition of 17beta-HSD3 in rat testes microsomes using [14C]-4-androstene-3,17-dione as substrate measured based on 4% of initial enzyme transformation at 10 uM after 2 hrs. As to conditions: Testis. Put shortly:
(§2)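 Rat testis microsomes: homogenate in phosphate/sucrose/EDTA buffer pH 7.5 with protease inhibitors, spun 12,500g, then pellet from 100,000g, at 4 °C. Reaction 2 h at 37 °C in 50 mM sodium phosphate pH 7.4, 20% glycerol, 1 mM EDTA, with NADPH and [14C]-Δ4-dione (50 nM). Inhibitor in DMSO. [14C]-T and substrate identified against reference steroids and quantified. Percent transformation and percent inhibition calculated.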

Test [3] has as its system LAPC4. Description: Androgenic activity in human LAPC4 cells expressing androgen receptor assessed as induction of cell proliferation at 0.1 uM after 3 days by MTS assay relative to control. Format: functional. Put shortly:
as §1
On the technique in general: Tetrazolium assays rely on reduction of a dye to a coloured formazan, in cell work by metabolically active cells.

Test [4] has as its target T1, 17-beta-hydroxysteroid dehydrogenase type 3 (Rattus norvegicus). Description: Inhibition of 17beta-HSD3 in rat testes microsomes using [14C]-4-androstene-3,17-dione as substrate measured based on 4% of initial enzyme transformation at 1 uM after 2 hrs. The following applies: Testis. A digest of the protocol: as §2
Test [5] shares this target. Description: Inhibition of 17beta-HSD3 in rat testes microsomes using [14C]-4-androstene-3,17-dione as substrate measured based on 18% of initial enzyme transformation at 0.1 uM after 2 hrs. As to conditions: Testis. Put shortly:
as §2

For test [6] the target is unchanged. Description: Inhibition of 17beta-HSD3 in rat testes microsomes using [14C]-4-androstene-3,17-dione as substrate measured based on 18% of initial enzyme transformation at 1 uM after 2 hrs. The following applies: Testis. Put shortly: as §2
Test [7] shares this target. Description: Inhibition of 17beta-HSD3 in rat testes microsomes using [14C]-4-androstene-3,17-dione as substrate measured based on 18% of initial enzyme transformation at 0.01 uM after 2 hrs. The following applies: Testis. Put shortly: as §2

Molecules are shown by their SMILES.

In the case of `C[C@]12CC[C@]3(CN[C@H](Cc4ccccc4)C(=O)O3)C[C@@H]1CC[C@@H]1[C@@H]2CC[C@]2(C)C(=O)CC[C@@H]12`, the Activity in the test on LAPC4 [1] is 15.3%; in the test with LAPC4 [3], 0%. The inhibition in test [2] was determined as 70.6%.

Consider `C[C@]12CC[C@]3(CN[C@@H](Cc4ccccc4)C(=O)O3)C[C@@H]1CC[C@@H]1[C@@H]2CC[C@]2(C)C(=O)CC[C@@H]12`, for which the Activity in the test with LAPC4 [1] turned out to be 36.5%; in the test with LAPC4 [3], 3.9%. Further, the figures for the inhibition in test [2] and in test [4] were 88.2% and 75%, respectively.

With `CC(C)C[C@H]1NC[C@]2(CC[C@@]3(C)[C@@H](CC[C@@H]4[C@@H]3CC[C@]3(C)C(=O)CC[C@@H]43)C2)OC1=O`, the Activity is given as 23.6% in the test with LAPC4 [1] and 7.9% in the test on LAPC4 [3]. Also, the inhibition is 77.7% in test [2], 50.2% in test [4] and 17.9% in test [5].

Turning to `O=C1OC2(CCCCC2)CN(Cc2cn(Cc3ccccc3)nn2)[C@H]1Cc1ccccc1`, the results for the Activity in the test on LAPC4 [1] and with LAPC4 [3] were 12.4% and 2.5%, respectively. For the same compound, the inhibition in test [6] was 13.3%; in test [5], 9.4%; in test [7], 0%.

In the case of `C[C@]12CC[C@@]3(C[C@@H]1CC[C@@H]1[C@@H]2CC[C@]2(C)C(=O)CC[C@@H]12)CN(Cc1cc(C(F)(F)F)cc(C(F)(F)F)c1)CC(=O)O3`, the Activity with LAPC4 [1] was 5.9%; in the test on LAPC4 [3] it was 12%. The inhibition in test [6] came to 94.4%; in test [5], 61.6%; in test [7] it was 15.1%.

As for `C[C@]12CC[C@@]3(C[C@@H]1CC[C@@H]1[C@@H]2CC[C@]2(C)C(=O)CC[C@@H]12)CN(Cc1cn(Cc2ccccc2)nn1)CC(=O)O3`, the results for the Activity with LAPC4 [1] and in the test with LAPC4 [3] were 17.7% and 10%, respectively. Moreover, the inhibition in test [6] was 85.3%; in test [5] it was 42.2%; in test [7] it was 5.1%.

On to `COC(=O)[C@@H](Cc1ccccc1)N1C[C@]2(CC[C@@]3(C)[C@@H](CC[C@@H]4[C@@H]3CC[C@]3(C)C(=O)CC[C@@H]43)C2)OC1=O`, for which the figures for the Activity in the test with LAPC4 [1] and in the test with LAPC4 [3] were 29.2% and 0%, respectively. Further, the values for the inhibition in test [2], in test [4] and in test [5] were 80.8%, 74.3% and 56.1%, respectively.

Take `C[C@]12CC[C@@]3(C[C@@H]1CC[C@@H]1[C@@H]2CC[C@]2(C)C(=O)CC[C@@H]12)CN(Cc1ccccc1C(F)(F)F)CC(=O)O3`: the Activity in the test with LAPC4 [1] came out at 36.9%; in the test on LAPC4 [3], 0.5%. For the same compound, the inhibition in test [6] was 83%; in test [5], 77.9%; in test [7], 24.4%.

On to `CC(C)C[C@@H]1C(=O)O[C@@]2(CC[C@@]3(C)[C@@H](CC[C@@H]4[C@@H]3CC[C@]3(C)C(=O)CC[C@@H]43)C2)CN1Cc1ccccc1`, for which the figures for the Activity in the test on LAPC4 [1] and in the test with LAPC4 [3] were 47.7% and 6.2%, respectively. Also, the inhibition in test [2] came to 82.3%; in test [4] it was 56.5%; in test [5], 45.9%.

`C[C@]12CC[C@@]3(C[C@@H]1CC[C@@H]1[C@@H]2CC[C@]2(C)C(=O)CC[C@@H]12)CN(Cc1ccc(C(F)(F)F)cc1C(F)(F)F)CC(=O)O3`: the Activity in the test on LAPC4 [1] is on record as 27%; in the test on LAPC4 [3] it was 0%. Further, the inhibition in test [6] was determined as 89.6%; in test [5] it was 64.1%; in test [7], 18.3%.

For the compound `C[C@]12CC[C@]3(CNCC(=O)O3)C[C@@H]1CC[C@@H]1[C@@H]2CC[C@]2(C)C(=O)CC[C@@H]12`, the Activity in the test with LAPC4 [1] is 32%; in the test on LAPC4 [3] it was 9.7%. The inhibition in test [2] is 82%; in test [4] it was 44.7%; in test [5], 0%.

Consider `COC(=O)CN1C[C@]2(CC[C@@]3(C)[C@@H](CC[C@@H]4[C@@H]3CC[C@]3(C)C(=O)CC[C@@H]43)C2)OC1=O`, for which the Activity stood at 33.8% with LAPC4 [1] and 11% with LAPC4 [3]. For the same compound, the results for the inhibition in test [2], in test [4] and in test [5] were 80.8%, 54.6% and 9%, respectively.

On to `C#CCN1CC(=O)O[C@@]2(CC[C@@]3(C)[C@@H](CC[C@@H]4[C@@H]3CC[C@]3(C)C(=O)CC[C@@H]43)C2)C1`, for which the Activity in the test with LAPC4 [1] is 25.5%; with LAPC4 [3], 20.1%. Moreover, the inhibition in test [6] was 80.7%; in test [5], 34.1%; in test [7], 0.1%.

Regarding `C[C@]12CC[C@@]3(C[C@@H]1CC[C@@H]1[C@@H]2CC[C@]2(C)C(=O)CC[C@@H]12)CN(Cc1ccc(I)cc1)CC(=O)O3`, the figures for the Activity in the test on LAPC4 [1] and with LAPC4 [3] were 15.9% and 0.9%, respectively. Further, the values for the inhibition in test [6], in test [5] and in test [7] were 95.3%, 79% and 12.2%, respectively.

`C[C@]12CC[C@@]3(C[C@@H]1CC[C@@H]1[C@@H]2CC[C@]2(C)C(=O)CC[C@@H]12)CN(Cc1ccccc1)[C@H](Cc1ccccc1)C(=O)O3`: the Activity in the test on LAPC4 [1] came out at 50.1%; in the test with LAPC4 [3], 9.9%. In addition, in test [4], the inhibition was 61.7%.

As to `C[C@]12CCC(=O)C[C@@H]1CC[C@@H]1[C@@H]2CC[C@]2(C)[C@@H](O)CC[C@@H]12` [STANOLONE], the Activity was 51.5% in the test with LAPC4 [1] and 28.8% in the test with LAPC4 [3].

With `COC(=O)[C@H](Cc1ccccc1)N1C[C@]2(CC[C@@]3(C)[C@@H](CC[C@@H]4[C@@H]3CC[C@]3(C)C(=O)CC[C@@H]43)C2)OC1=O`, the Activity in the test on LAPC4 [1] and in the test on LAPC4 [3] was 0% throughout. Moreover, the figures for the inhibition in test [2], in test [4] and in test [5] were 87.7%, 72.1% and 48.3%, respectively.

In the case of `C[C@]12CC[C@@]3(C[C@@H]1CC[C@@H]1[C@@H]2CC[C@]2(C)C(=O)CC[C@@H]12)CN(Cc1cccc2ccccc12)CC(=O)O3`, the results for the Activity with LAPC4 [1] and with LAPC4 [3] were 9.3% and 3.8%, respectively. The figures for the inhibition in test [6], in test [5] and in test [7] were 94.5%, 79.1% and 12.8%, respectively.

For `C[C@]12CC[C@@]3(C[C@@H]1CC[C@@H]1[C@@H]2CC[C@]2(C)C(=O)CC[C@@H]12)CN(Cc1ccccc1)[C@@H](Cc1ccccc1)C(=O)O3`, the Activity came to 53.7% in the test with LAPC4 [1] and 6.1% in the test with LAPC4 [3]. Also, the inhibition in test [2] turned out to be 83.6%; in test [4], 81%.

Regarding `C[C@]12CC[C@@]3(C[C@@H]1CC[C@@H]1[C@@H]2CC[C@]2(C)C(=O)CC[C@@H]12)CN(Cc1cccc(C(F)(F)F)c1)CC(=O)O3`, the Activity with LAPC4 [1] came out at 27%; in the test on LAPC4 [3], 0%. In addition, the inhibition in test [6] came to 94.2%; in test [5] it was 54.1%; in test [7] it was 17.7%.

Turning to `C[C@]12CC[C@@]3(C[C@@H]1CC[C@@H]1[C@@H]2CC[C@]2(C)C(=O)CC[C@@H]12)CN(Cc1ccc(-c2cccc(C(F)(F)F)c2)cc1)CC(=O)O3`, the Activity with LAPC4 [1] is listed as 14.3%; in the test on LAPC4 [3], 13.5%. Also, the results for the inhibition in test [6], in test [5] and in test [7] were 84.9%, 84.8% and 26.1%, respectively.

As to `C=CCN1CC(=O)O[C@@]2(CC[C@@]3(C)[C@@H](CC[C@@H]4[C@@H]3CC[C@]3(C)C(=O)CC[C@@H]43)C2)C1`, the Activity was found to be 11.3% with LAPC4 [1] and 31% in the test on LAPC4 [3]. Moreover, the inhibition in test [6] stood at 89%; in test [5], 48.6%; in test [7], 8.4%.

For the compound `C#CCN1CC2(CCCCC2)OC(=O)[C@@H]1Cc1ccccc1`, the Activity with LAPC4 [1] came out at 0%; in the test on LAPC4 [3] it was 11.1%. In addition, the inhibition in test [6], in test [5] and in test [7] was 0% in each case.

With `C[C@]12CC[C@@]3(C[C@@H]1CC[C@@H]1[C@@H]2CC[C@]2(C)C(=O)CC[C@@H]12)CN(Cc1ccc2ccccc2c1)CC(=O)O3`, the Activity in the test on LAPC4 [1] amounted to 16.5%; in the test with LAPC4 [3] it was 22.3%. Moreover, the inhibition in test [6] worked out at 93.2%; in test [5] it was 88.3%; in test [7], 0%.

As a reminder, the inhibition is the drop in the measured response relative to a control, in per cent.
